# In the library only some 3.7% were active in any assay of this set; here they are far more common.
# NPY2 pot ag = human NPY-Y2 potentiation or agonism, primary screen; cells expressing NPY-Y2, potentiator/agonist read-out; P49146; actives 0.45% (n = 220,000); activation, % at 3.6 µM; in the data active means activation above about 27%;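 further: cells stimulated with NPY near EC25 plus isoproterenol at EC100; 0% = vehicle plus submaximal agonist and 100% = vehicle plus saturating agonist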
# Target sequence (P49146 whole entry, looked up): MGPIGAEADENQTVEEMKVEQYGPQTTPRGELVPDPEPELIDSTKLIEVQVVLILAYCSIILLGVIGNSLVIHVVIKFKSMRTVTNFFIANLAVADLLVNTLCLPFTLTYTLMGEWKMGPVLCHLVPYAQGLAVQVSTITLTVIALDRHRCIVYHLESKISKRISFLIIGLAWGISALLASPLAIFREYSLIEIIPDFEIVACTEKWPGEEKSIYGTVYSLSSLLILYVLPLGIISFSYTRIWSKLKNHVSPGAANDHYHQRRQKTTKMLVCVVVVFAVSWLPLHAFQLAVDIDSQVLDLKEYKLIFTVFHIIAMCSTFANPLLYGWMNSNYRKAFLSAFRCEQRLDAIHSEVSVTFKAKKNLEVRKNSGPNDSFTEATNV
# NPY1 pot ag = potentiators or agonists of human neuropeptide Y receptor Y1; NPY-Y1 expressing cells, potentiator/agonist activation; activation, % at 3.6 µM; actives 0.37% (n = 220,000); in the data active means activation above about 33%, passing the limit was not always enough;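 further: cells stimulated with NPY at EC10 then isoproterenol at EC100; 0% = low agonist plus stimulus and 100% = saturating agonist plus stimulus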
# NPY-Y1 antag = blocks the human neuropeptide Y Y1 receptor | AID 1040 | P25929 | actives 1% (n = 200,000) | inhibition, % at 3.6 µM | HEK293-CNG Y1 cells, membrane potential fluorescence; NPY at EC95, then isoproterenol;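 active means inhibition above the campaign mean inhibition of all tested compounds plus 3 SD, cut at about 20% in these data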;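 further: 0% = DMSO wells given NPY plus isoproterenol and 100% = isoproterenol alone without NPY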
#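 Material: HEK293 Y1/CNG channel cell line; also added: NPY (25 nM), isoproterenol (1 µM), Ro 20-1724 (25 µM); doses: one concentration, 3.6 µM, in 0.4% DMSO; schedule: compound incubation 1 h at room temperature, readout 45 min post-stimulation; technique: membrane potential fluorescence; measure: fluorescence ratio normalized to % inhibition between controls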
# KCC2 mod = modulates chloride dependent transport by human KCC2. Q9H2X9. KCC2 cells, thallium flux FluoZin-2 fluorescence. B-score of Tl+ flux slope (higher = more flux/activation; lower = inhibition) at 10 µM. actives 2.2% (n = 190,000);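 active means thallium flux slope and its plate-corrected score both differing from the plate sample mean at a set confidence after two filtering rounds, in either direction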;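 further: slope of fluorescence scaled to starting intensity during 10 to 20 s after thallium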
# NPY Y2 blocker = antagonists of human neuropeptide Y receptor Y2. NPY-Y2 expressing cells, antagonist mode. inhibition, % at 2.7 µM. AID 793. actives 0.99% (n = 140,000); in the data active means inhibition above about 17%;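 further: 0% = vehicle with agonist challenge and 100% = reference antagonist with challenge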
# Furin inhibitor = human furin inhibition; actives 0.061% (n = 220,000); inhibition, % at 20 µM or 30 µM; P09958; purified furin, fluorogenic substrate cleavage; in the data active means inhibition above about 25%
# KCC2 secondary = confirmation of human KCC2 transport modulators. shares compounds with KCC2 mod. HEK293-KCC2, thallium flux, FluoZin2 fluorescence; stronger effect = higher value. normalised thallium flux (F/F0 slope) at 10 µM. actives 15% (n = 3,700);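 active means thallium flux slope above the same plate's solvent-only control mean plus 3 SD; inconclusive means the two replicate wells disagree; inactive means no significant difference from solvent-only control wells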
# KCC2 bumet counter = bumetanide-insensitive thallium flux in KCC2 cells with ouabain, counter-screen | normalized thallium flux at 10 µM | actives 49% (n = 3,700) | HEK293-KCC2 + bumetanide/ouabain, thallium flux FluoZin2; stronger effect = higher value | shares compounds with KCC2 mod | AID 1714;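 active means thallium entry rate above the same plate's blocked-transporter control wells by more than 3 SD; inconclusive means the two repeat wells disagree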;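 further: raw slope of fluorescence over initial fluorescence between 10 and 20 s after thallium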
# KCC2 sec2 = KCC2 (human) modulation, second secondary assay. shares compounds with KCC2 mod. HEK293-KCC2, thallium flux FluoZin2 fluorescence; actives lie on both sides; F/F0 rise rate, 10–20 s post-thallium. normalized thallium flux at 10 µM. actives 23% (n = 3,700);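 active means thallium flux slope more than 3 SD above or below the plate's solvent-only control mean, mostly below; inconclusive means the two repeat wells disagreed; inactive means no significant shift from solvent-only controls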;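 further: raw slope with 0.1% DMSO as baseline and bumetanide as block control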
# HEK293 Tl flux = parental HEK flux effect, counter-screen | shares compounds with KCC2 mod | HEK293 parental cells, thallium flux FluoZin2, ouabain; baseline-ratio fluorescence slope, 10–20 s after thallium | thallium flux rate (normalised fluorescence) at 10 µM | actives 46% (n = 3,700) | AID 1716;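 active means thallium flux rate significantly above the same plate's solvent-only control wells, beyond their mean plus 3 SD; inconclusive means the two replicate wells gave conflicting results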
# KCC2 retest ouab = KCC2 (human) modulation, ouabain retest. shares compounds with KCC2 mod. raw Tl+ flux slope (below DMSO = inhibition, above = activation) at 10 µM. HEK293-KCC2, thallium flux FluoZin2 fluorescence; bidirectional: low = inhibitor, high = activator. actives 48% (n = 3,700);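 active means thallium flux slope beyond 3 SD from same-plate DMSO control mean in most replicates, usually higher, sometimes lower; inconclusive means repeat tests gave conflicting results; inactive means no significant difference from controls in most replicates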;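 further: slope of initial-normalized fluorescence between seconds 10 and 20 after thallium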
# HEK counter2 = acts in parental HEK cells, second KCC2 counter-screen; shares compounds with KCC2 mod; actives 33% (n = 3,700); HEK293 parental, thallium flux FluoZin-2 fluorescence slope; thallium flux slope at 10 µM; AID 1718;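 active means thallium flux slope above the same plate's solvent-control mean plus 3 SD in both duplicate wells; inconclusive means duplicate wells that disagreed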;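 further: run without ouabain in cells lacking the KCC2 cotransporter; slope of fluorescence scaled to its starting value between 10 and 20 s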
# Numbers without * were called inactive; u = inconclusive; x = no result given.
SMILES,NPY2 pot ag,NPY1 pot ag,NPY-Y1 antag,KCC2 mod,NPY Y2 blocker,Furin inhibitor,KCC2 secondary,KCC2 bumet counter,KCC2 sec2,HEK293 Tl flux,KCC2 retest ouab,HEK counter2
CCOc1ccccc1C1C(C#N)=C(N)Oc2n[nH]c(CC)c21 (stereo unspecified),-25.5,-4.1,7.1,-4.87*,-1.8,4.9,0.0086,0.00699,0.0299,0.00639,0.02,0.00928
Cc1cc(NC(=O)CSc2ccc(-c3cccc([N+](=O)[O-])c3)nn2)no1,-6.9,-5.9,1.8,-1.42,x,-21.6,x,x,x,x,x,x
COc1ccc(N(C(=O)/C=C/c2ccccc2)C2=CC3CCC(C2)N3C)cc1 (stereo unspecified),-15.3,-37.2,x,-1,x,1.1,x,x,x,x,x,x
CCOC(=O)C1CCCN(C/C(O)=C(\C#N)c2nc(-c3ccc(Cl)cc3)cs2)C1 (stereo unspecified),-15.7,-48.9,10.8,-3.47*,8.1,-18.4,0.00837,0.00473,0.0244*,0.00733,0.0178*,0.0103
O=C(CCS(=O)(=O)Cc1ccccc1)Nc1nc2c(s1)CCCC2,-19.8,-30.2,-0.5,x,3.5,-22.9,0.00562,0.00456,0.0224*,0.00745,u,0.0105
COc1cccc(C(=O)Nc2nnc(-c3ccc(Cl)cc3)o2)c1,x,x,x,45.6*,x,-13.0,u,0.111*,0.0945*,0.0954*,0.101*,0.0893*
COc1cccc(C(=O)Nc2cccc(C(=O)N3CCOCC3)c2)c1,8.8,1.4,-3.8,0.19,0.2,-17.4,x,x,x,x,x,x
CCN(CC)CCCOc1ccc(C)cc1Br,-31.0,-32.5,8.9,x,0.7,-14.9,0.00693,0.00491,0.0273,u,0.0182,0.0106
S=c1[nH]nc(-c2ccccc2)n1/N=C/c1ccc(-c2ccccc2Cl)o1,9.1,3.6,2.2,6.79*,0.7,-8.9,0.008,0.0135*,u,0.0196*,0.0269*,0.0182*
CC(=O)Nc1nnc(-c2ccc3c(c2)CCCC3)o1,-4.1,-11.2,1.9,0,3.4,-9.3,x,x,x,x,x,x
CN(CC(=O)NCCN1CCN(Cc2ccccc2)CC1)S(=O)(=O)c1cccc2nsnc12,11.3,11.8,-1.2,x,2.8,-21.1,x,x,x,x,x,x
O=C(Nc1ccc(F)cc1)c1ccc(CSc2ccccc2)o1,-12.6,1.9,3.1,-3.4*,9.1,-9.8,0.00786,0.00713,0.0337,0.00382,0.0151*,0.0107
S=c1[nH]nc(-c2ccco2)n1/N=C/c1ccc(Cl)c(Cl)c1,2.2,-12.7,1.0,3.9,4.1,-29.6,x,x,x,x,x,x
O=C(c1ccccc1)N1CCN(c2ccc([N+](=O)[O-])cc2-n2cccc2)CC1,1.0,4.3,x,-1.04,x,-12.5,x,x,x,x,x,x
CCCNc1nc(Cl)nc(NCc2cccnc2)n1,6.3,3.4,x,0.303,x,-19.6,x,x,x,x,x,x
COc1ccc(CNC(=O)c2csc(Cc3ccc(Cl)cc3)n2)cc1,-26.9,-14.0,2.7,x,7.1,-14.8,0.00594,u,0.0249*,u,0.0152*,0.00964
CCOC(=O)c1cc(C(=O)OCC)c(=O)[nH]c1N1CCCCC1,5.2,-10.0,1.5,-0.0436,x,-4.2,x,x,x,x,x,x
Cc1cc(C)n(-c2n[nH]c(C)c2[N+](=O)[O-])n1,-12.0,-9.3,-1.6,0.182,x,-26.3,x,x,x,x,x,x
CC(C(=O)Nc1ccc(F)c(F)c1F)N(C)CC(=O)Nc1ccccc1Br (stereo unspecified),-11.0,-17.6,1.2,-3.09,2.5,-12.5,x,x,x,x,x,x
COc1ccc(Cn2nnnc2C(c2cccs2)N2CCN(c3ccc([N+](=O)[O-])cc3)CC2)cc1 (stereo unspecified),6.9,3.1,-6.2,1.3,0.3,-29.5,x,x,x,x,x,x
